Results published in ChEMBL document CHEMBL1134547 (J Med Chem, 2001).

Experiments:
[1] = Inhibition of dihydrofolate reductase DHFR in Pneumocystis carinii.
How it was run: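 Spectrophotometric DHFR assay following enzymatic reduction of dihydrofolate to tetrahydrofolate with NADPH cofactor. 1 mL mixture in phosphate buffer (40.7 mM, pH 7.4) containing NADPH (0.117 mM), dihydrofolate (0.092 mM), 2-mercaptoethanol (8.9 mM) and 0.018 units DHFR. IC50 is the drug concentration that halves the reduction rate relative to control.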

[2] = target: T1, Bifunctional dihydrofolate reductase-thymidylate synthase (Toxoplasma gondii, UniProt Q07422); assay: Inhibitory activity against dihydrofolate reductase DHFR in Toxoplasma gondii.
T1 sequence (Q07422 whole entry): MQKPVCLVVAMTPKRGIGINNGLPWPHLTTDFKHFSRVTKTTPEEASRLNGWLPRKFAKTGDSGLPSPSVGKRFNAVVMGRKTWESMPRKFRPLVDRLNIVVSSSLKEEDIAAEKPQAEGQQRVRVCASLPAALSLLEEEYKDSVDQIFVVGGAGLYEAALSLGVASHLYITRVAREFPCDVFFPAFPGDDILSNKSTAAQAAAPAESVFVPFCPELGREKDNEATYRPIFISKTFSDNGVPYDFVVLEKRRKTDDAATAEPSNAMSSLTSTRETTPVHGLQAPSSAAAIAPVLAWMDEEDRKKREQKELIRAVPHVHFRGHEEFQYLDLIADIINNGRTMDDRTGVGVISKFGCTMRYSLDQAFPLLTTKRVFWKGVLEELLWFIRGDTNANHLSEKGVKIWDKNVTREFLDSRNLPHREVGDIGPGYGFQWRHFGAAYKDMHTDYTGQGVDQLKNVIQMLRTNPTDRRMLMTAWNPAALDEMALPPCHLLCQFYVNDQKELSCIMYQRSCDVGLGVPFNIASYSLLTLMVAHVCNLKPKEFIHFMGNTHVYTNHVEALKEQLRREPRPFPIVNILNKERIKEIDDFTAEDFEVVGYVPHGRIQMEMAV

[3] = target: T2, Dihydrofolate reductase (Rattus norvegicus, UniProt Q920D2); assay: Inhibitory activity against dihydrofolate reductase DHFR in rat liver
T2 sequence (Q920D2 whole entry): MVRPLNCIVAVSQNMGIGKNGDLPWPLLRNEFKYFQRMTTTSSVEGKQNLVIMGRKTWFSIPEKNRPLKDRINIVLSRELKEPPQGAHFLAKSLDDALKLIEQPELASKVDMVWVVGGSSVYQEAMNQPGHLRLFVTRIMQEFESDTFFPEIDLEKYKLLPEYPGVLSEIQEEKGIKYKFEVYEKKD

[4] = target: T3, Dihydrofolate reductase (Mycobacterium avium, UniProt O30463); assay: Inhibitory activity against dihydrofolate reductase DHFR in Mycobacterium avium
T3 sequence (O30463 whole entry): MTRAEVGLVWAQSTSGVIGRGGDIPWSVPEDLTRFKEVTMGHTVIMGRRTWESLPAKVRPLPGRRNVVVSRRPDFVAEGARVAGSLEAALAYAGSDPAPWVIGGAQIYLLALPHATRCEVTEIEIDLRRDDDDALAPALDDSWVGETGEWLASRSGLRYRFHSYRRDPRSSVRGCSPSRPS

[5] = Selectivity ratio of IC50(rat liver)/IC50(Mycobacterium avium)

IC50 [1] [µM]	IC50 [3] [µM]	Compound	IC50 [2] [µM]	IC50 [4] [µM]	Selectivity ratio [5]
1.4	0.39	CCc1nc(N)nc(N)c1-c1ccc(Cl)c(/N=N/N(CCOC(C)=O)Cc2ccc(OC)c(OC)c2)c1	0.08	–	–
0.053	0.28	CCc1nc(N)nc(N)c1-c1ccc(Cl)c(/N=N/N(CCOC(C)=O)Cc2cccc3ccccc23)c1	0.2	–	–
0.26	–	CCc1nc(N)nc(N)c1-c1ccc(Cl)c(/N=N/N(CCO)Cc2ccccc2)c1	–	–	–
1.3	3.3	CCC(=O)OCCN(Cc1ccccc1)/N=N/c1cc(-c2c(N)nc(N)nc2CC)ccc1Cl	0.7	–	–
1.26	6.51	CCc1nc(N)nc(N)c1-c1ccc(Cl)c(/N=N/N(CCO)[C@@H](C)c2ccccc2)c1	2.7	–	–
0.58	1.29	CCc1nc(N)nc(N)c1-c1ccc(Cl)c(/N=N/N(CCOC(C)=O)Cc2cccc(Cl)c2)c1	1.16	–	–
3.65	–	CCc1nc(N)nc(N)c1-c1ccc(Cl)cc1 [PYRIMETHAMINE]	–	–	–
0.85	0.69	CCc1nc(N)nc(N)c1-c1ccc(Cl)c(/N=N/N(CCOC(=O)c2ccccc2)Cc2ccccc2)c1	0.22	–	–
2.8	–	CCc1nc(N)nc(N)c1-c1ccc(Cl)c(/N=N/N(C)C)c1	–	–	–
1.09	6.44	CCc1nc(N)nc(N)c1-c1ccc(Cl)c(/N=N/N(CCO)[C@H](C)c2ccccc2)c1	1.47	–	–
0.94	1.8	CCc1nc(N)nc(N)c1-c1ccc(Cl)c(/N=N/N(CCOC(C)=O)Cc2ccc(Cl)cc2)c1	0.8	–	–
92	14.9	CCc1nc(N)nc(N)c1-c1ccc(Cl)c(/N=N/N(CCOC(C)=O)Cc2ccccc2F)c1	7.8	–	–
1.5	0.45	CCc1nc(N)nc(N)c1-c1ccc(Cl)c(/N=N/N(CCOC(C)=O)Cc2cc(OC)c(OC)c(OC)c2)c1	0.07	–	–
4.7	8.4	CCc1nc(N)nc(N)c1-c1ccc(Cl)c(/N=N/N(CCOC(C)=O)Cc2ccccc2Cl)c1	6.1	–	–
0.59	0.62	CCc1nc(N)nc(N)c1-c1ccc(Cl)c(/N=N/N(CCOC(C)=O)Cc2ccc3ccccc3c2)c1	1.05	–	–
–	2.1	CCc1nc(N)nc(N)c1-c1ccc(Cl)c(/N=N/N(CCOC(C)=O)Cc2ccc(OC)cc2)c1	0.44	–	–
1.35	6.62	CCc1nc(N)nc(N)c1-c1ccc(Cl)c(/N=N/N(CCOC(C)=O)Cc2ccc(C(F)(F)F)cc2)c1	2.54	–	–
1.2	3.7	CCc1nc(N)nc(N)c1-c1ccc(Cl)c(/N=N/N(CCOC(=O)C(C)C)Cc2ccccc2)c1	0.66	–	–

Compound	IC50 [1] [µM]	IC50 [3] [µM]	IC50 [2] [µM]	IC50 [4] [µM]	Selectivity ratio [5]
CCc1nc(N)nc(N)c1-c1ccc(Cl)c(/N=N/N(CCOC(C)=O)Cc2cccc(C)c2)c1	5.29	5.8	5.39	25.2	0.23
CCc1nc(N)nc(N)c1-c1ccc(Cl)c(/N=N/N(CCOC(C)=O)Cc2ccc(C)cc2)c1	1.7	3.85	0.63	4.43	0.87
CCc1nc(N)nc(N)c1-c1ccc(Cl)c(/N=N/N(CCO)CCc2ccccc2)c1	0.48	4.67	1.79	5.42	0.86
CCc1nc(N)nc(N)c1-c1ccc(Cl)c(/N=N/N(CCOC(C)=O)Cc2ccc([N+](=O)[O-])cc2)c1	1.21	3.33	0.85	5.34	0.62
CCc1nc(N)nc(N)c1-c1ccc(Cl)c(/N=N/N(CCOC(C)=O)Cc2ccncc2)c1	3.46	6.19	0.64	2.03	3.05
CCc1nc(N)nc(N)c1-c1ccc(Cl)c(/N=N/N(CCOC(C)=O)Cc2ccccc2C)c1	11.1	11.2	0.83	24.5	–
CCc1nc(N)nc(N)c1-c1ccc(Cl)c(/N=N/N(CCOC(C)=O)Cc2cccc([N+](=O)[O-])c2)c1	1.3	1.61	0.83	3.69	0.44
CCc1nc(N)nc(N)c1-c1ccc(Cl)c(/N=N/N(CCCO)Cc2ccccc2)c1	0.68	7.35	2.01	3.9	1.88
CCc1nc(N)nc(N)c1-c1ccc(Cl)c(/N=N/N(CCOC(C)=O)Cc2cc(OC)cc(OC)c2)c1	0.86	0.845	0.378	4.36	0.19
CCc1nc(N)nc(N)c1-c1ccc(Cl)c(/N=N/N(CCOC(C)=O)Cc2cccc(F)c2)c1	2.22	3.87	1.25	4.07	0.95
CCc1nc(N)nc(N)c1-c1ccc(Cl)c(/N=N/N(CCOC(C)=O)Cc2ccc(F)cc2)c1	1.91	3.83	4.4	7.46	0.51
